We go through twelve compounds from ChEMBL document CHEMBL1833870, “Deconstruction of the α4β2 nicotinic acetylcholine receptor positive allosteric modulator desformylflustrabromine” (J Med Chem, 2011).

Structures can show the parent of a compound that is named as a salt. Active and inactive are the calls of the source. The rule behind the calls is not given here.

Experiment [1] deals with Neuronal acetylcholine receptor subunit alpha-7 (Homo sapiens, UniProt P36544). Nature of the experiment: Antagonist activity at human alpha7 nAChR expressed in xenopus oocyte assessed as inhibition of acetylcholine-induced current by two-electrode voltage clamp assay. Format: functional. A digest of the protocol: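 Xenopus stage IV oocytes were injected with human α7 cRNA (50 nL, 0.2 ng/nL) and kept 24–72 h at 19 °C. Recording was by two-electrode voltage clamp with ND-96 perfusion (pH 7.4) at 20 mL/min. Compound dissolved in ND-96 was co-applied with ACh, and inhibition of the ACh response was read. Concentration–response data were fit by non-linear regression.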

For experiment [2], the target named is T1, Neuronal acetylcholine receptor; alpha4/beta2 (Homo sapiens, UniProt P17787+P43681). Nature of the experiment: Agonist activity at human alpha4beta2 nACHR expressed in xenopus oocyte assessed as potentiation of acetylcholine-induced current by two electrode voltage clamp assay. Format: functional. A digest of the protocol: (§1)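 Human α4 and β2 cRNA injected into stage IV Xenopus oocytes (50 nL total at 0.2 ng/nL, subunit ratio as appropriate), then incubated 24–72 h at 19 °C. Two-electrode voltage clamp in a vertical flow chamber perfused with ND-96 (pH 7.4) at 20 mL/min. Compound in ND-96 was co-applied with ACh, and the enhancement of current was measured. Concentration–response curves were fit by non-linear regression.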
(Two-electrode voltage clamp is typically applied to oocytes expressing channels or transporters.)

Experiment [3] concerns the target T1, Neuronal acetylcholine receptor; alpha4/beta2. Put plainly: Agonist activity at human alpha4beta2 nACHR expressed in xenopus oocyte assessed as potentiation of acetylcholine-induced current by two electrode voltage clamp assay relative to acetylcholine. Type of experiment: functional. An outline of the steps:
as §1

The species entered for experiment [4] is Homo sapiens. Nature of the experiment: Selectivity ratio of IC50 for human alpha7 nAChR to IC50 for human alpha4beta2 nAChR.

T1 sequence (P17787 whole entry, the tested form may be a part): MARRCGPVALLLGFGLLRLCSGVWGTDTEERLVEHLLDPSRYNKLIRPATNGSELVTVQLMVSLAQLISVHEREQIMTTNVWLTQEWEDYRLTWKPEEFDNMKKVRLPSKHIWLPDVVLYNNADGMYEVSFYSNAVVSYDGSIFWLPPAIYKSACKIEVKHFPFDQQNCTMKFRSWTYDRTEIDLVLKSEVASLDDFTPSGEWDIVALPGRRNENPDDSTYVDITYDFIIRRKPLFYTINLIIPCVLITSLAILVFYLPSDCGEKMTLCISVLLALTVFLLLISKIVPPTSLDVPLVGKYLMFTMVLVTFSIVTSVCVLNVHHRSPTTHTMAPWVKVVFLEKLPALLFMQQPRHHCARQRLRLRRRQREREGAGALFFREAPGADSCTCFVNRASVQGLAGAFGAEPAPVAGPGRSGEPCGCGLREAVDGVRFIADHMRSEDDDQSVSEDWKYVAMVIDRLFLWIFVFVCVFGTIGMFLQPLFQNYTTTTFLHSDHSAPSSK
T1 sequence (P43681 whole entry, the tested form may be a part): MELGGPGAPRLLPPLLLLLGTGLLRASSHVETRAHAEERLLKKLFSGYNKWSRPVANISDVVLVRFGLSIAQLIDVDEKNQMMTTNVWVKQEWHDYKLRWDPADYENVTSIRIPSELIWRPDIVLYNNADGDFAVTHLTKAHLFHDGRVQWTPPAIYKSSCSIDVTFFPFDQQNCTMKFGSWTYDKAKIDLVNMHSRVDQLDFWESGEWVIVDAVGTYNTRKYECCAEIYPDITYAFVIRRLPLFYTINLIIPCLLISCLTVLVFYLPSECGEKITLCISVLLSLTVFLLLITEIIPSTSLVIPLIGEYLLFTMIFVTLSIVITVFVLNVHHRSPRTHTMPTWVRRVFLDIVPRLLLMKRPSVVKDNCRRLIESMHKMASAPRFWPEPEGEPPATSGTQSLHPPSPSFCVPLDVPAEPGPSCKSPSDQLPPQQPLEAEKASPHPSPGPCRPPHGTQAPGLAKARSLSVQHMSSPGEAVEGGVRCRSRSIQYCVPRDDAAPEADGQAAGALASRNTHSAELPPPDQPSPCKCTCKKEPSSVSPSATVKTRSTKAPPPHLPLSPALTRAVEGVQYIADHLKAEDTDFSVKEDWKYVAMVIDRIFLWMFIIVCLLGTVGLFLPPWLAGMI
Sequence of Neuronal acetylcholine receptor subunit alpha-7 (P36544 whole entry, the tested form may be a part): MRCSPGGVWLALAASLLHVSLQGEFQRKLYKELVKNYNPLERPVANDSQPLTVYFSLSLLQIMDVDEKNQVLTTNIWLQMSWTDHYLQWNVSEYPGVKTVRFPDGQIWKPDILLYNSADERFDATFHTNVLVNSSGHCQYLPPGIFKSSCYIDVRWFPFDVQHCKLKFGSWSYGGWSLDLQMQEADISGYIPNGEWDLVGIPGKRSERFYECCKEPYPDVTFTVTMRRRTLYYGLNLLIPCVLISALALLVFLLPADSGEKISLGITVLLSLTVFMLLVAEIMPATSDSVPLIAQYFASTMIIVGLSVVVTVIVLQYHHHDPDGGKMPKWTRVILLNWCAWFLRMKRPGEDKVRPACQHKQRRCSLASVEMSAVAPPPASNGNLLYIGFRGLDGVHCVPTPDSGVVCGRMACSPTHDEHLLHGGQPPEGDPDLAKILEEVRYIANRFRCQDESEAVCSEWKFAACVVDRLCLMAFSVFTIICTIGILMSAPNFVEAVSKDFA

`CCC(C)(C)c1[nH]c2ccccc2c1CCNC`: the EC50 in experiment [1] is 20.4 µM; in experiment [2] (read-out: EC50), 1.22 µM; in experiment [2] (read-out: pEC50 (converted)), 3.02 µM. For the same compound, in experiment [3], the maximum response (Emax) (as a rule, the greatest response seen or fitted, relative to the assay's reference) is 260%.
As for `CNCCc1c(C(C)C)[nH]c2ccccc12`, the pEC50 result in experiment [2] was “inactive”.
On to `CCC(C)c1[nH]c2ccccc2c1CCNC` (racemic), for which the EC50 in experiment [1] was 9.77 µM. In addition, the pEC50 result in experiment [2] is “inactive”.
With `C=CC(C)(C)c1[nH]c2ccccc2c1CCNC`, the EC50 is 7.76 µM in experiment [1], 6.77 µM in experiment [2] (read-out: EC50) and 7.24 µM in experiment [2] (read-out: pEC50 (converted)). Moreover, the Emax in experiment [3] came out at 250%.
Consider `CCC(C)(C)c1[nH]c2cc(Br)ccc2c1CCNC`, for which the figures for the EC50 in experiment [1], in experiment [2] (read-out: EC50) and in experiment [2] (read-out: pEC50 (converted)) were 25.7 µM, 0.1 µM and 0.138 µM, respectively. Besides, the Ratio IC50 in experiment [4] amounted to 190. In experiment [3], the Emax was found to be 290%.
With `CCCc1[nH]c2cc(Br)ccc2c1CCNC`, in experiment [1], the EC50 is 20.9 µM. In experiment [2], the pEC50 entry was “inactive”.
Turning to `C=CC(C)(C)c1[nH]c2cc(Br)ccc2c1CCN`, the EC50 in experiment [1] is 5.75 µM; in experiment [2] (read-out: pEC50 (converted)) it was 0.513 µM.
With `C=CCc1[nH]c2cc(Br)ccc2c1CCNC`, the EC50 in experiment [1] was 29.5 µM. Besides, the pEC50 entry in experiment [2] is “inactive”.
As to `CNCCc1c[nH]c2cc(Br)ccc12`, the EC50 in experiment [1] was 11 µM. Besides, the pEC50 result in experiment [2] was “inactive”.
Turning to `CNCCc1c(C(C)(C)C)[nH]c2ccccc12`, the EC50 is 4.79 µM in experiment [1] and 3.98 µM in experiment [2] (read-out: pEC50 (converted)).
Turning to `CCCc1[nH]c2ccccc2c1CCNC`, the EC50 in experiment [1] is 44.7 µM. In addition, in experiment [2], the pEC50 result is “inactive”.
With `C=CC(C)(C)c1[nH]c2cc(Br)ccc2c1CCNC` [DESFORMYLFLUSTRABROMINE HYDROCHLORIDE], the values for the EC50 in experiment [1], in experiment [2] (read-out: EC50) and in experiment [2] (read-out: pEC50 (converted)) were 1.86 µM, 0.32 µM and 0.331 µM, respectively.
